Published values pooled from the literature.
Each line is one published result; the experiments were not run side by side.
Target: Mitogen-activated protein kinase kinase kinase 11 (MAP3K11, Homo sapiens, UniProt Q16584)

| Structure (SMILES) | assay | setting | remaining binding |
| --- | --- | --- | --- |
| C[C@@H]1CCN(c2nccc(-c3cnn4ncccc34)n2)C1 | binding | 1 µM | 100% |
| O=C(c1ccc(Nc2ncc(Cl)c(-c3cc4ccccc4s3)n2)cc1)N1CCC(N2CCCC2)CC1 | binding, competition with immobilised ligand | 1 µM | 11% |
| FC(F)(F)Oc1cccc(-c2cnc3ccc(-c4ccncc4)nn23)c1 | cell-free assay, competition with immobilised ligand | 5 µM | 95% |
| O=C(Nc1ccc(Oc2ccc(F)cc2)cc1)N1CCc2ncccc2[C@H]1c1ccc(F)cc1 | cell-free assay, competition with immobilised ligand | 1 µM | 78% |
| O=C(NCC1CCOCC1)c1n[nH]cc1NC(=O)c1c(F)cccc1F | binding, competition with immobilised ligand | 1 µM | 100% |
| O=C(NCCCN1CCOCC1)c1ccc(Nc2nccc(-c3cc4ccccc4s3)n2)cc1 | binding, competition with immobilised ligand | 1 µM | 39% |
| N[C@@H]1CCN(c2nccc(-c3cnn4ncccc34)n2)C1 | binding | 1 µM | 99% |
| Cc1cnc(Nc2ccc(C(=O)N3CCC(N4CCCC4)CC3)cc2)nc1-c1cc2ccccc2s1 | binding, competition with immobilised ligand | 1 µM | 13% |
| COc1cnc(Nc2cccc(S(N)(=O)=O)c2)nc1N1CCN(c2ccccc2)CC1 | binding, competition with immobilised ligand | 1 µM | 76% |
| O=c1nc(-c2ccccn2)sc2ccccc12 | binding, competition with immobilised ligand | 1 µM | 100% |
| COc1cnc(Nc2cccc(S(N)(=O)=O)c2)nc1N1CCN(c2ccccc2)C(=O)C1 | binding, competition with immobilised ligand | 1 µM | 100% |
| CC1CCCN1c1nccc(-c2cnn3ncccc23)n1 (centres unmarked) | binding | 1 µM | 100% |
| O=C(NCc1ncc(C(F)(F)F)cc1Cl)c1ccc2c(c1)C1(CCS(=O)(=O)CC1)[C@H](C1CC1)N2S(=O)(=O)c1ccc(F)cc1 | cell-free assay, competition with immobilised ligand | 1 µM | 100% |
| CN(c1nccc(-c2cnn3ncccc23)n1)C1CC1 | binding | 1 µM | 100% |
| Cn1cc(Cl)c2c(Oc3c(F)cc(Nc4cc(Cl)nc(N)n4)cc3F)ccnc21 | cell-free assay, competition with immobilised ligand | 0.1 µM | 100% |
| c1cnn2ncc(-c3ccnc(N4CCC45COC5)n3)c2c1 | binding | 1 µM | 100% |
| CN1CCN(c2cnc3c(C4CCN(C(=O)c5ccc(OC(F)(F)F)cc5N)CC4)ncnc3c2)CC1 | cell-free assay, competition with immobilised ligand | 1 µM | 100% |
| CN(CCCC(F)(F)F)c1nccc(-c2cnn3ncccc23)n1 | binding | 1 µM | 75% |
| CCCOc1ccc([C@H]2[C@H](C(=O)O)[C@@H](c3ccc4c(c3)OCO4)CN2CC(=O)Nc2c(CC)cccc2CC)cc1 | cell-free assay, competition with immobilised ligand | 1 µM | 100% |
| COc1ncc2cc3ccccc3nc2c1C#N | cell-free assay, competition with immobilised ligand | 5 µM | 86% |
